Experimental data reported in ChEMBL document CHEMBL4304791, “DABMA: A Derivative of ABMA with Improved Broad-Spectrum Inhibitory Activity of Toxins and Viruses” (ACS Med Chem Lett, 2019).
Activity calls are given as the source filed them. No cut-off for these calls is given here.

Key:
A549 [1] = assay: Cytoprotection activity against diphtheria toxin-induced cytotoxicity against human A549 cells assessed as effect on protein synthesis incubated for 20 hrs followed by replacement of [14c]-Leucine containing medium and measured after 4 hrs by liquid scintillation analysis; type: functional, cell-based
Outline: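 A549 cells were incubated with compound and then challenged with increasing DT concentrations. DT cytotoxicity was read as protein synthesis inhibition. Data are mean of duplicate wells ± SD from one representative experiment (n = 3).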

A549 [2] = assay: Inhibition of diphtheria induced toxicity in human A549 cells assessed as protection factor at 0.15 nM incubated for 20 hrs followed by replacement of [14c]-Leucine containing medium and measured after 4 hrs by liquid scintillation analysis relative to untreated control; type: functional
Outline: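 A549 cells were incubated with Baf A1 (0.15 nM), DABMA (15 μM), both, or DMSO vehicle before DT was added, with the compounds kept present throughout. Toxin protection was read as protein synthesis and expressed as protection factor.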

A549 [3] = assay: Inhibition of diphtheria induced toxicity in human A549 cells assessed as protection fold at 30 uM incubated for 20 hrs followed by replacement of [14c]-Leucine containing medium and measured after 4 hrs by liquid scintillation analysis relative to ABMA; type: functional
Outline: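 Single-concentration screen: 30 μM compound on A549 cells with increasing DT concentrations, read as protein synthesis inhibition. Protection fold was calculated with ABMA as the positive control.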

A549 [4] = assay: Induction of lysosomal activation in human A549 cells at 60 uM incubated for 2 hrs by LysoTracker Red staining based confocal microscopic analysis; type: functional, cell-based
Outline: (§1)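 A549 cells were pretreated 2 h with compound (30 or 60 μM) or DMSO, then stained with LysoTracker Deep Red (50 nM, 30 min) plus Hoechst. Intensity was read from 3 × 3 fields per well (10,000 cells/well) by imaging reader; mean ± SEM, n = 4; confocal images.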

A549 [5] = assay: Increase in cholesterol accumulation in human A549 cells at 60 uM incubated for 18 hrs by choelesterol-avid filipin-3 staining based confocal microscopic analysis; type: functional, cell-based
Outline: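 A549 cells were treated 18 h with compound or DMSO, fixed, and stained with Filipin III for cholesterol. Confocal imaging; fluorescence quantified in >30 cells (mean ± SEM), unpaired t test versus DMSO.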

[6] = Cytotoxicity against human A549 cells assessed as reduction in cell viability incubated for 24 hrs by Alamar blue assay; type: cell-based
Outline: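 A549 cytotoxicity by Alamar Blue viability assay; duplicate wells, mean ± SD, one representative experiment (n = 3).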

A549 [7] = assay: Selectivity index, ratio of CC50 for cytotoxicity against human A549 cells to EC50 for cytoprotective activity in diphtheria-induced cytotoxicity in human A549 cells
A549 [8] = assay: Induction of lysosomal activation in human A549 cells incubated for 2 hrs by LysoTracker Red staining based confocal microscopic analysis; type: functional, cell-based; outline: as §1
A549 [9] = assay: Induction of lysosomal activation in human A549 cells at 30 uM incubated for 2 hrs by LysoTracker Red staining based confocal microscopic analysis; type: functional, cell-based; outline: as §1
L929 = assay: Cytoprotective activity in Pseudomonas aeruginosa exotoxin-induced toxicity in mouse L929 cells assessed as protection of protein synthesis after 18 hrs followed by replacement of [14c]-Leucine containing medium and measured after 4 hrs by liquid scintillation analysis by liquid scintillation analysis; type: functional, cell-based
Outline: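 L929 cells were intoxicated with increasing doses of Pseudomonas exotoxin A for 18 h with compound (30 μM) or DMSO present. Protein synthesis was measured; duplicate wells, mean ± SD, one representative experiment (n = 3).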

Lyssavirus rabies = assay: Antiviral activity against RABV infected in BSR cells preincubated for 4 hrs followed by viral infection and further incubated with compounds for 24 hrs by immunostaining-based assay; type: functional, organism-based
Outline: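 BSR cells were pretreated 4 h with compound, then infected with RABV (MOI = 14) for 1 h. Cells were washed and kept with compound for 24 h, then fixed and immunostained for the RABV ribonucleocapsid (RNP). Nuclei and RNP images from 15 fields per well (>10,000 cells) were used to calculate percent inhibition.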

Vero = assay: Inhibition of TcdB-induced cytotoxicity against African green monkey Vero cells assessed as reduction in toxin-induced cell rounding at 30 uM in presence of TcdB after 4 hrs by inverted microscopic analysis; type: functional, cell-based; settings: Chlorocebus sabaeus
Outline: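 Vero cells were given compound (30 μM) or DMSO, then increasing doses of TcdB for 4 h or TcsL for 16 h. Cell rounding was imaged by inverted microscope. Rounded cells were counted and normalised to total Hoechst-counterstained cells (>100 cells per treatment).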

SMILES | fold change (FC) (A549 [3]) | also measured
CO/C1=C\C(C)=C\[C@@H](C)[C@@H](O)[C@@H](C)C/C(C)=C/C=C/[C@H](OC)[C@@H]([C@@H](C)[C@@H](O)[C@H](C)[C@@]2(O)C[C@@H](O)[C@H](C)[C@@H](C(C)C)O2)OC1=O [BAFILOMYCIN A1] |  | EC50 (A549 [1]): 0.0006 µM; fold change (FC) (A549 [2]): 5.2
COc1ccc(Br)cc1CNC(C)(C)C | 0 | 
COc1ccc(Br)cc1CN(C)C12CC3CC(CC(C3)C1)C2 | 0.52 | 
Ic1ccc(CNC23CC4CC(CC(C4)C2)C3)cc1 | 6.6 | 
COc1ccc(Br)cc1C(=O)NC12CC3CC(CC(C3)C1)C2 | 0 | Activity (A549 [4]): inactive; Activity (A549 [5]): inactive
CC12CC3CC(C)(C1)CC(NCc1ccc(I)cc1)(C3)C2 | 12.5 | CC50 at 24 h [6]: 137 µM; Ratio CC50/EC50 (A549 [7]): 3.6; EC50 (A549 [1]): 38.3 µM
COc1ccc(Br)cc1CN(C(C)=O)C12CC3CC(CC(C3)C1)C2 | 0.3 | Activity (A549 [8]): inactive
COc1ccc(Br)cc1CNc1ccccc1 | 0.19 | 
CCCCCCCCCNCc1cc(Br)ccc1OC | 0.26 | 
CC(N)C12CC3CC(CC(C3)C1)C2.Cl (stereo not given) [RIMANTADINE HYDROCHLORIDE] | 0.35 | 
COc1ccc(Br)cc1/C=N/C12CC3CC(CC(C3)C1)C2 | 0.05 | Activity (A549 [8]): inactive
NC12CC3CC(CC(C3)C1)C2 [AMANTADINE] | 0.3 | 
COc1cc(I)ccc1CNC12CC3CC(CC(C3)C1)C2 | 3.6 | 
Cn1c(CNC2C3CC4CC(C3)CC2C4)cc2ccccc21 (stereo not given) | 0.21 | 
COc1ccc(Br)cc1CNc1cccc2ccccc12 | 0.19 | 
COc1ccc(Br)cc1CN(C(=O)c1ccccc1)C12CC3CC(CC(C3)C1)C2 | 0.25 | 
O=[N+]([O-])c1cccc(CNC23CC4CC(CC(C4)C2)C3)c1 | 5.7 | 
COc1ccc(Br)cc1CN[C@H]1C[C@@H]2CC[C@@]1(C)C2(C)C | 0.4 | 
COc1ccc(Br)cc1CNC1CCCCC1 | 0 | 
COc1ccc(Br)cc1CNCc1ccccc1 | 0 | 
COc1ccc(Br)cc1CNC12CC3CC(CC(C3)C1)C2 |  | CC50 at 24 h [6]: 277 µM; Activity (A549 [9]): Active; Ratio CC50/EC50 (A549 [7]): 4.4; EC50 (A549 [1]): 62.9 µM; Activity (L929): Active; inhibition (Lyssavirus rabies): Active; inhibition (Vero): Active
CC12CC3CC(C)(C1)CC(N)(C3)C2 [MEMANTINE] | 0 | 
NC(=O)c1ncn([C@@H]2O[C@H](CO)[C@@H](O)[C@H]2O)n1 |  | inhibition (Lyssavirus rabies): Active
Cn1c(CNC23CC4CC(CC(C4)C2)C3)cc2ccccc21 | 0.21 | 
COc1ccc(Br)cc1CNCCCc1ccccc1 | 0.52 | 
COc1ccc(I)cc1CNC12CC3CC(C)(CC(C)(C3)C1)C2 | 35.1 | CC50 at 24 h [6]: 90.8 µM; Ratio CC50/EC50 (A549 [7]): 3.6; EC50 (A549 [1]): 25.1 µM
COc1ccc(Br)cc1CNC1CC(C)CCC1C(C)C (stereo not given) | 2.2 | 
Brc1ccc(CNC23CC4CC(CC(C4)C2)C3)cc1 | 2.3 | 
